# Measured values: ChEMBL document CHEMBL3784960, “New 4-Functionalized Glutamate Analogues Are Selective Agonists at Metabotropic Glutamate Receptor Subtype 2 or Selective Agonists at Metabotropic Glutamate Receptor Group III” (J Med Chem, 2016)
# Active and inactive are the calls of the source. The calls are words filed in the database; no cut-off is given here.
# Target: T1, Excitatory amino acid transporter 2 (Homo sapiens, UniProt P43004)
# Test: Inhibition of human EAAT2 assessed as [3H]Asp uptake
# Details: not given
# T1 sequence (P43004 whole entry): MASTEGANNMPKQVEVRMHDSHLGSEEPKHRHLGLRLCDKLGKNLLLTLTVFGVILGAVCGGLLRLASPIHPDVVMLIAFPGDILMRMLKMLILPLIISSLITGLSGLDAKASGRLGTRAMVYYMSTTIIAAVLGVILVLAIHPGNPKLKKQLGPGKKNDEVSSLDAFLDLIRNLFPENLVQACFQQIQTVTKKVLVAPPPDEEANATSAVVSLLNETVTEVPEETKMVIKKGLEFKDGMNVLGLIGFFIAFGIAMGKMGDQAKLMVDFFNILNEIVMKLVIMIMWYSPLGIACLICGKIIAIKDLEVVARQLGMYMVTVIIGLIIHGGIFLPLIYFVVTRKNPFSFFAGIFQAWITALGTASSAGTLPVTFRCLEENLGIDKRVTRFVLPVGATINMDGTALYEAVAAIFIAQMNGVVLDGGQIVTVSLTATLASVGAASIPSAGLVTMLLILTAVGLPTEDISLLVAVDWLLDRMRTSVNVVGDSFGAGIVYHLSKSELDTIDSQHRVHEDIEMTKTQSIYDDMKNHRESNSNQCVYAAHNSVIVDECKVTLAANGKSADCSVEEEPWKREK
row,Structure (SMILES),IC50 [µM]
1,N[C@@H](C[C@]1(C(=O)O)C[C@@H]1C(=O)O)C(=O)O,> 300
2,N[C@@H](C[C@@H](CCC(=O)O)C(=O)O)C(=O)O,> 300

# Target: not listed separately
# Test: Displacement of [3H]AMPA from rat synaptosome AMPA receptor after 30 mins by microplate scintillation counter analysis
# Details: not given
row,Structure (SMILES),IC50 [µM]
1,N[C@@H](C[C@]1(C(=O)O)C[C@@H]1C(=O)O)C(=O)O,> 100
2,N[C@@H](C[C@@H](CCC(=O)O)C(=O)O)C(=O)O,> 100

# Target: Metabotropic glutamate receptor 8 (Rattus norvegicus, UniProt P70579)
# Test: Agonist activity at rat mGlu8 receptor expressed in HEK293 cells assessed as IP1 accumulation by IP-One functional assay
# Format: cell-based
# Details: not given
# In short: (§1)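 HEK293 cells were transiently electroporated with the rat receptor plus a chimeric Gi/Gq protein for PLC coupling and EAAC1. Medium was replaced by Glutamax at least 2 h before agonist. IP1 accumulation was measured by HTRF 24 h post-transfection, at least in duplicate. EC50 ± SEM came from n = 4−6 experiments.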
row,Structure (SMILES),EC50 [mM]
1,N[C@@H](C[C@]1(C(=O)O)C[C@@H]1C(=O)O)C(=O)O,> 1
2,N[C@@H](C[C@@H](CCC(=O)O)C(=O)O)C(=O)O,> 1

# Target: T2, Excitatory amino acid transporter 1 (Homo sapiens, UniProt P43003)
# Test: Substrate activity at human EAAT1 assessed as [3H]Asp uptake measured up to 300 uM
# Details: not given
# T2 sequence (P43003 whole entry): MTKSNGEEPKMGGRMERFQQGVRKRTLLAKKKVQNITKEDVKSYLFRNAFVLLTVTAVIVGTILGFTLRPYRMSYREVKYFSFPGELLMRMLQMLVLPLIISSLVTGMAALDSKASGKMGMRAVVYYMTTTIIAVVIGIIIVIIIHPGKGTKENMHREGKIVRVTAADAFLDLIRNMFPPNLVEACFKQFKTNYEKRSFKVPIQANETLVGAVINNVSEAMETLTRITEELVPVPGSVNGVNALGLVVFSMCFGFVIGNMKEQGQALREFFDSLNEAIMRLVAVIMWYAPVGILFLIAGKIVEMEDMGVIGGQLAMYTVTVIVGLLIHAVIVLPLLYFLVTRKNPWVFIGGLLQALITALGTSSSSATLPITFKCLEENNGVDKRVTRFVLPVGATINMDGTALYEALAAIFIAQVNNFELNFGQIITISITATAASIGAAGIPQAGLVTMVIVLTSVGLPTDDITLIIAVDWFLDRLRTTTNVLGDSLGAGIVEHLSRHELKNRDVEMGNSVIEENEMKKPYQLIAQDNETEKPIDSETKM
row,Structure (SMILES),Activity
1,N[C@@H](C[C@]1(C(=O)O)C[C@@H]1C(=O)O)C(=O)O,inactive
2,N[C@@H](C[C@@H](CCC(=O)O)C(=O)O)C(=O)O,inactive

# Target: T2, Excitatory amino acid transporter 1
# Test: Inhibition of human EAAT1 assessed as [3H]Asp uptake
# Details: not given
row,Structure (SMILES),IC50 [µM]
1,N[C@@H](C[C@]1(C(=O)O)C[C@@H]1C(=O)O)C(=O)O,> 300
2,N[C@@H](C[C@@H](CCC(=O)O)C(=O)O)C(=O)O,> 300

# Target: T3, Metabotropic glutamate receptor 1 (Rattus norvegicus, UniProt P23385)
# Test: Agonist activity at rat mGlu1 receptor expressed in HEK293 cells by intracellular Ca2+ mobilization assay
# Format: functional, cell-based
# Details: not given
row,Structure (SMILES),EC50 [mM]
1,N[C@@H](C[C@@H](CCC(=O)O)C(=O)O)C(=O)O,> 1

# Target: not listed separately
# Test: Displacement of [3H]KA from rat synaptosome KA receptor after 60 mins by microplate scintillation counter analysis
# Details: not given
row,Structure (SMILES),IC50 [µM]
1,N[C@@H](C[C@]1(C(=O)O)C[C@@H]1C(=O)O)C(=O)O,> 100
2,N[C@@H](C[C@@H](CCC(=O)O)C(=O)O)C(=O)O,> 100

# Target: T1, Excitatory amino acid transporter 2
# Test: Substrate activity at human EAAT2 assessed as [3H]Asp uptake measured up to 300 uM
# Details: not given
row,Structure (SMILES),Activity
1,N[C@@H](C[C@]1(C(=O)O)C[C@@H]1C(=O)O)C(=O)O,inactive
2,N[C@@H](C[C@@H](CCC(=O)O)C(=O)O)C(=O)O,inactive

# Target: T3, Metabotropic glutamate receptor 1
# Test: Agonist activity at rat mGlu1 receptor expressed in HEK293 cells assessed as IP1 accumulation by IP-One functional assay
# Format: cell-based
# Details: not given
# In short: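 Rat group I receptor transiently electroporated into HEK293 with the EAAC1 glutamate transporter; medium switched to Glutamax at least 2 h before stimulation. IP1 was read by HTRF (IP-One kit) 24 h after transfection. Runs were at least in duplicate, with EC50 ± SEM from n = 4−6 experiments.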
row,Structure (SMILES),EC50 [mM]
1,N[C@@H](C[C@]1(C(=O)O)C[C@@H]1C(=O)O)C(=O)O,> 1
2,N[C@@H](C[C@@H](CCC(=O)O)C(=O)O)C(=O)O,> 1

# Target: T4, Metabotropic glutamate receptor 4 (Rattus norvegicus, UniProt P31423)
# Test: Agonist activity at rat mGlu4 receptor expressed in HEK293 cells assessed as IP1 accumulation by IP-One functional assay
# Format: cell-based
# Details: not given
# In short: as §1
# T4 sequence (P31423 whole entry): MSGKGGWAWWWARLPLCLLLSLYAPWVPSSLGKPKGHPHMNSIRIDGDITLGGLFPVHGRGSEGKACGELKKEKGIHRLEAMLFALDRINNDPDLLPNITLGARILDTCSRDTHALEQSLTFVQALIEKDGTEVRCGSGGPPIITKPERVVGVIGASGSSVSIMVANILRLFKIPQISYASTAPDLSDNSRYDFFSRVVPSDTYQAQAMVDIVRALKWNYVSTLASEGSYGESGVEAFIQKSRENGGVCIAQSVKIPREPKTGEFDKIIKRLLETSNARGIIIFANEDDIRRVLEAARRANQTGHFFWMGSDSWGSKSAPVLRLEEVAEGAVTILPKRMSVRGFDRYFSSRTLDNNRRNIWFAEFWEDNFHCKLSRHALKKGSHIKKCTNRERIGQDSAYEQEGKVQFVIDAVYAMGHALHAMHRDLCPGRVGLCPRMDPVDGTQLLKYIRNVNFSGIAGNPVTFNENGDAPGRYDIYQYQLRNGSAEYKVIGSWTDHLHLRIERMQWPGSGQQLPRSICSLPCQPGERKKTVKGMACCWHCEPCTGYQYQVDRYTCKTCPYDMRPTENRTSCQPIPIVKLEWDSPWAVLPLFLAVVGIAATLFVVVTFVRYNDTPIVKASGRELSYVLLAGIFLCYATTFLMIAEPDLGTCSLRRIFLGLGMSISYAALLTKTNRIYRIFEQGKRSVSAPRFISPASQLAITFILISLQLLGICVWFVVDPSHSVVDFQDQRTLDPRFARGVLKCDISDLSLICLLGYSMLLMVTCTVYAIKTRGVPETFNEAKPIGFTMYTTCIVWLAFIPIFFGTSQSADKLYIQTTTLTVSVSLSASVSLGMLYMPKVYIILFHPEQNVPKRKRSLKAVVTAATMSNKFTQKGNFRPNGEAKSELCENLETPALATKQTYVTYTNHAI
row,Structure (SMILES),EC50 [µM]
1,N[C@@H](C[C@]1(C(=O)O)C[C@@H]1C(=O)O)C(=O)O,> 1000
2,N[C@@H](C[C@@H](CCC(=O)O)C(=O)O)C(=O)O,≥ 100

# Target: Metabotropic glutamate receptor 2 (Homo sapiens) (UniProt Q14416)
# Test: Agonist activity at mGlu2 receptor (unknown origin) assessed as IP1 accumulation preincubated with 3 uM LY341495 for 20 mins followed by addition of 1 mM of compound by IP-One functional assay
# Details: not given
# In short: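 Single-dose test in HEK293 cells cotransfected with rat receptor, chimeric Gi/Gq and EAAC1. Cells were pretreated with 3 μM LY341495 for 20 min at 37 °C, washed twice, then stimulated with 1 mM compound. IP1 was read by HTRF 24 h post-transfection. Comparison was against vehicle by one-way ANOVA with Dunnett's test.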
row,Structure (SMILES),Activity
1,N[C@@H](C[C@]1(C(=O)O)C[C@@H]1C(=O)O)C(=O)O,Active
2,N[C@@H](C[C@@H](CCC(=O)O)C(=O)O)C(=O)O,Active

# Target: Metabotropic glutamate receptor 7 (Rattus norvegicus, UniProt P35400)
# Test: Agonist activity at rat mGlu7 receptor expressed in HEK293 cells assessed as IP1 accumulation by IP-One functional assay
# Format: cell-based
# Details: not given
# In short: as §1
row,Structure (SMILES),EC50 [mM]
1,N[C@@H](C[C@]1(C(=O)O)C[C@@H]1C(=O)O)C(=O)O,> 1
2,N[C@@H](C[C@@H](CCC(=O)O)C(=O)O)C(=O)O,> 1

# Target: T5, Excitatory amino acid transporter 3 (Homo sapiens, UniProt P43005)
# T5 sequence (P43005 whole entry): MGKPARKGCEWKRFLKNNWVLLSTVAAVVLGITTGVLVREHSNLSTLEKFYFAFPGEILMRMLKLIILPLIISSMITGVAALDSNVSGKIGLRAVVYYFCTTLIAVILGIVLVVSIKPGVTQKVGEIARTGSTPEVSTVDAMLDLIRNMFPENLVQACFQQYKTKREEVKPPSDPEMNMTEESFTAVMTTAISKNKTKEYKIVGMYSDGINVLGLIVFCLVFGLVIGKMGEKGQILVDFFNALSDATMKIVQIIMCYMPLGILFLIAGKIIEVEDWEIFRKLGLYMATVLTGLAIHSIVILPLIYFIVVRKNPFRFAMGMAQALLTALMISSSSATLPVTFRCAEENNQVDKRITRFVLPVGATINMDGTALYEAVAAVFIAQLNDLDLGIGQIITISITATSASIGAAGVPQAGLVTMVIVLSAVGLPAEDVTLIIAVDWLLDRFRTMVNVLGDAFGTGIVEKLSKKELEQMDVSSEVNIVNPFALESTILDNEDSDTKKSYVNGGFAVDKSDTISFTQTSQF
# Test: Inhibition of human EAAT3 assessed as [3H]Asp uptake
# Details: not given
row,Structure (SMILES),IC50 [µM]
1,N[C@@H](C[C@]1(C(=O)O)C[C@@H]1C(=O)O)C(=O)O,> 300
2,N[C@@H](C[C@@H](CCC(=O)O)C(=O)O)C(=O)O,> 300

# Target: T6, Metabotropic glutamate receptor 2 (Rattus norvegicus, UniProt P31421)
# Test: Agonist activity at rat mGlu2 receptor by FRET based mGlu sensor assay
# Details: not given
# In short: (§2)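 Receptor carried an N-terminal SNAP-tag and was transfected into HEK293 cells. At 24 h, surface receptors were labelled for 1 h with 100 nM SNAP-Lumi4-Tb (donor) and 60 nM SNAP Green (acceptor), washed three times, then drug was added. Time-resolved FRET was recorded at 520 nm, at least in duplicate.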
# T6 sequence (P31421 whole entry): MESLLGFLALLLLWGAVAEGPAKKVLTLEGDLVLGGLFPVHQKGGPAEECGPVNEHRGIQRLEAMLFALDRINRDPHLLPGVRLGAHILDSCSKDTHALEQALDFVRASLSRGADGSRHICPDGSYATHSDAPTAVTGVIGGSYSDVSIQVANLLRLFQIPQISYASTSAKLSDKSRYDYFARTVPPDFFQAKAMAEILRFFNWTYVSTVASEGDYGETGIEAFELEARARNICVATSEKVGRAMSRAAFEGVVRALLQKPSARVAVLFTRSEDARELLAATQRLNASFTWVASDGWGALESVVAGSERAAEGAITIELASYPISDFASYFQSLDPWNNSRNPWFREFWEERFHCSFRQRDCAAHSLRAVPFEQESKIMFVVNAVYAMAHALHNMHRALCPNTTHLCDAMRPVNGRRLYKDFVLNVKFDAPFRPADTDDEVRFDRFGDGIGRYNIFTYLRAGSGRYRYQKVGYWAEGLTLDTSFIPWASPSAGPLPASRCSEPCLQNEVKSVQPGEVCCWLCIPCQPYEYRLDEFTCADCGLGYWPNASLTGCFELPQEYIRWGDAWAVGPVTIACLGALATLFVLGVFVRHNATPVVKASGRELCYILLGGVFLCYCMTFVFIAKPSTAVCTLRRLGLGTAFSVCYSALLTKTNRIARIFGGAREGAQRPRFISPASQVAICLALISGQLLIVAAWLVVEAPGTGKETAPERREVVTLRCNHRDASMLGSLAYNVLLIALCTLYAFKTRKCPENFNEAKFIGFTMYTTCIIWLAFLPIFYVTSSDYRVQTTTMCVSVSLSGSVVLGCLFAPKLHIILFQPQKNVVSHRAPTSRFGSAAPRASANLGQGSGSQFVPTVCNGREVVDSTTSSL
row,Structure (SMILES),EC50 [µM]
1,N[C@@H](C[C@]1(C(=O)O)C[C@@H]1C(=O)O)C(=O)O,119
2,N[C@@H](C[C@@H](CCC(=O)O)C(=O)O)C(=O)O,120

# Target: T6, Metabotropic glutamate receptor 2
# Test: Agonist activity at rat mGlu2 receptor expressed in HEK293 cells by [35S]GTP-gamma binding assay
# Format: cell-based
# Details: read-out: EC50
row,Structure (SMILES),EC50 [nM]
1,N[C@@H](C[C@@H](CCC(=O)O)C(=O)O)C(=O)O,1630

# Same assay, conditions: read-out: pEC50 (converted)
row,Structure (SMILES),EC50 [nM]
1,N[C@@H](C[C@@H](CCC(=O)O)C(=O)O)C(=O)O,1660

# Target: Metabotropic glutamate receptor 6 (Rattus norvegicus, UniProt P35349)
# Test: Agonist activity at rat mGlu6 receptor expressed in HEK293 cells assessed as IP1 accumulation by IP-One functional assay
# Format: cell-based
# Details: not given
# In short: as §1
row,Structure (SMILES),EC50 [mM]
1,N[C@@H](C[C@]1(C(=O)O)C[C@@H]1C(=O)O)C(=O)O,> 1
2,N[C@@H](C[C@@H](CCC(=O)O)C(=O)O)C(=O)O,> 1

# Target: Glutamate NMDA receptor
# Test: Displacement of [3H]CGP from rat synaptosome NMDA receptor after 60 mins by microplate scintillation counter analysis
# Format: protein-complex assay
# Details: not given
row,Structure (SMILES),Ki [µM]
1,N[C@@H](C[C@]1(C(=O)O)C[C@@H]1C(=O)O)C(=O)O,> 100

# Target: T7, Metabotropic glutamate receptor 5 (Rattus norvegicus, UniProt P31424)
# Test: Agonist activity at rat mGlu5 receptor expressed in HEK293 cells by intracellular Ca2+ mobilization assay
# Format: functional, cell-based
# Details: not given
# T7 sequence (P31424 whole entry): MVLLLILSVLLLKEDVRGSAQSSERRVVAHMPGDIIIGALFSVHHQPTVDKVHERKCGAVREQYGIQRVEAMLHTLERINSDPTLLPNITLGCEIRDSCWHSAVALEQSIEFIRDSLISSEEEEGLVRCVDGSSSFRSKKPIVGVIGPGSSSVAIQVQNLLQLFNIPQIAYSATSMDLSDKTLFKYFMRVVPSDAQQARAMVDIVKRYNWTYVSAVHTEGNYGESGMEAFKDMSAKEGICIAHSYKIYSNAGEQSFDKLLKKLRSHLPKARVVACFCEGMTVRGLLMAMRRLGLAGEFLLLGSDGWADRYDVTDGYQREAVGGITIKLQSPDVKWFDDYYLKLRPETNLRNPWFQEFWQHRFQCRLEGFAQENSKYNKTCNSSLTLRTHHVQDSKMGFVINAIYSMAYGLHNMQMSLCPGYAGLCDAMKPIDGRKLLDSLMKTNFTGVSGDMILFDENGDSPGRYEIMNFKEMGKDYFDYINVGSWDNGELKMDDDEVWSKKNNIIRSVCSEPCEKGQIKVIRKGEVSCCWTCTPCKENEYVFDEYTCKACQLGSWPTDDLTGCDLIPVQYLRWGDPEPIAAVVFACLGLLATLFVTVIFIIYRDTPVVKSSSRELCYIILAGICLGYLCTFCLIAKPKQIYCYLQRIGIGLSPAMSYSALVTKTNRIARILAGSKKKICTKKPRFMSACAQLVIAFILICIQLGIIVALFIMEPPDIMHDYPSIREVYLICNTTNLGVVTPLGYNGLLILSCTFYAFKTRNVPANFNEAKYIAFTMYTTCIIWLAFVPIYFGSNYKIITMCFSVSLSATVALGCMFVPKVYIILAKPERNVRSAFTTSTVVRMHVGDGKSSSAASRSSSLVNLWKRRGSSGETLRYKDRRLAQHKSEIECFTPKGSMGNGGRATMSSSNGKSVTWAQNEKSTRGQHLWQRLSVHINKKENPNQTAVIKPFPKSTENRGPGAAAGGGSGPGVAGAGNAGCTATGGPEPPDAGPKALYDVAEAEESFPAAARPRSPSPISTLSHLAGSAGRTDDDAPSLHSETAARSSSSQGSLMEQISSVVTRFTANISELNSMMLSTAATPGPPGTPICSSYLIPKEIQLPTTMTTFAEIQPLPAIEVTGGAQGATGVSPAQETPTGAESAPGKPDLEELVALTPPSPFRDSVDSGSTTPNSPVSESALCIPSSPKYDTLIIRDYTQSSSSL
row,Structure (SMILES),EC50 [mM]
1,N[C@@H](C[C@@H](CCC(=O)O)C(=O)O)C(=O)O,> 1

# Target: Metabotropic glutamate receptor 7 (Homo sapiens, UniProt Q14831)
# Test: Agonist activity at human mGlu7 receptor expressed in HEK293 assessed as inhibition of forskolin stimulated cAMP production
# Format: functional, cell-based
# Details: not given
row,Structure (SMILES),EC50 [mM]
1,N[C@@H](C[C@@H](CCC(=O)O)C(=O)O)C(=O)O,> 1

# Target: T6, Metabotropic glutamate receptor 2
# Test: Agonist activity at rat mGlu2 receptor expressed in HEK293 cells assessed as IP1 accumulation by IP-One functional assay
# Format: cell-based
# Details: not given
# In short: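 HEK293 cells were transiently electroporated with the rat receptor plus a chimeric Gi/Gq protein for PLC coupling and EAAC1. Medium was replaced by Glutamax at least 2 h before agonist. IP1 accumulation was measured by HTRF 24 h post-transfection, at least in duplicate.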
row,Structure (SMILES),EC50 [µM]
1,N[C@@H](C[C@]1(C(=O)O)C[C@@H]1C(=O)O)C(=O)O,33.7
2,N[C@@H](C[C@@H](CCC(=O)O)C(=O)O)C(=O)O,34.2

# Target: T8, Metabotropic glutamate receptor 3 (Rattus norvegicus, UniProt P31422)
# Test: Agonist activity at rat mGlu3 receptor expressed in HEK293 cells by [35S]GTP-gamma binding assay
# Format: cell-based
# Details: not given
# T8 sequence (P31422 whole entry): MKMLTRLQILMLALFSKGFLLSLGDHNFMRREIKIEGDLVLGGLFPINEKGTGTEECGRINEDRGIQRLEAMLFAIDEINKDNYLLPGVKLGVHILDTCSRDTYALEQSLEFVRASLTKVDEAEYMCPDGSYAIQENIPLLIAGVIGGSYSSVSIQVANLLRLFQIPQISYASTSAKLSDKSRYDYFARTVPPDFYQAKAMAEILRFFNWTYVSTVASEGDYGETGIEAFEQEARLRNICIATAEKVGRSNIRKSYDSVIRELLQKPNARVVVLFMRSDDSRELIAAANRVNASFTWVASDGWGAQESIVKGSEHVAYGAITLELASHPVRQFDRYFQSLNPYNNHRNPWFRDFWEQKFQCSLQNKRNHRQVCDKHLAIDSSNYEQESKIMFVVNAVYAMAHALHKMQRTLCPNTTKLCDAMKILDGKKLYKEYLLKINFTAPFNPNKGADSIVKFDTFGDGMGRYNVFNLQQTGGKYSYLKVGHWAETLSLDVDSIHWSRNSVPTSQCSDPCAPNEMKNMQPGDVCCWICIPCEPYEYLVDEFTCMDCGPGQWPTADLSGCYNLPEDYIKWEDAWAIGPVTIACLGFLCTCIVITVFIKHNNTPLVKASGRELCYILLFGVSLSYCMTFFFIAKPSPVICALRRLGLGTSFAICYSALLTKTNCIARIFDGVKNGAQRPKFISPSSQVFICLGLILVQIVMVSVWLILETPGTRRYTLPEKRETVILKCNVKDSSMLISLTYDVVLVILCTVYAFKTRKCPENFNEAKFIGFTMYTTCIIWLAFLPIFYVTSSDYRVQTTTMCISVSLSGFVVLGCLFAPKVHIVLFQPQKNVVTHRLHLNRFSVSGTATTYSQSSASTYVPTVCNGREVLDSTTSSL
row,Structure (SMILES),EC50 [µM]
1,N[C@@H](C[C@@H](CCC(=O)O)C(=O)O)C(=O)O,348

# Target: T4, Metabotropic glutamate receptor 4
# Test: Agonist activity at rat mGlu4 receptor expressed in HEK293 cells assessed as inhibition of forskolin stimulated cAMP production
# Format: functional, cell-based
# Details: not given
row,Structure (SMILES),EC50 [mM]
1,N[C@@H](C[C@@H](CCC(=O)O)C(=O)O)C(=O)O,> 1

# Target: T7, Metabotropic glutamate receptor 5
# Test: Agonist activity at rat mGlu5 receptor expressed in HEK293 cells assessed as IP1 accumulation by IP-One functional assay
# Format: cell-based
# Details: not given
row,Structure (SMILES),EC50 [mM]
1,N[C@@H](C[C@]1(C(=O)O)C[C@@H]1C(=O)O)C(=O)O,> 1
2,N[C@@H](C[C@@H](CCC(=O)O)C(=O)O)C(=O)O,> 1

# Target: Metabotropic glutamate receptor 3 (Rattus norvegicus) (UniProt P31422)
# Test: Agonist activity at mGlu3 receptor (rat) assessed as IP1 accumulation preincubated with 3 uM LY341495 for 20 mins followed by addition of 1 mM of compound by IP-One functional assay
# Details: not given
# Metabotropic glutamate receptor 3 (Rattus norvegicus), sequence (P31422 whole entry, looked up): as the sequence (P31422 whole entry) above
row,Structure (SMILES),Activity
1,N[C@@H](C[C@]1(C(=O)O)C[C@@H]1C(=O)O)C(=O)O,inactive
2,N[C@@H](C[C@@H](CCC(=O)O)C(=O)O)C(=O)O,inactive

# Target: T8, Metabotropic glutamate receptor 3
# Test: Agonist activity at rat mGlu3 receptor by FRET based mGlu sensor assay
# Details: not given
# In short: as §2, with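 “duplicate. EC50 ± SEM came from n = 4−6 experiments.” for “duplicate.”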
row,Structure (SMILES),EC50 [mM]
1,N[C@@H](C[C@]1(C(=O)O)C[C@@H]1C(=O)O)C(=O)O,> 1
2,N[C@@H](C[C@@H](CCC(=O)O)C(=O)O)C(=O)O,> 1
